Each structure is given as a SMILES string.

One data set in a line: Solubility versus pH. In kind it is physicochemical. As to conditions: dependence on pH.
The nature of the next data set: Rifampin. In kind it is in vivo, human. The procedure, abridged: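 Crossover in healthy adults (18–60 y, BMI 18–30 kg/m2) with a 10-day washout. Single oral 600 mg dose given alone or with rifampin 600 mg (2 × 300 mg capsules), taken with 240 mL water after at least 8–10 h fasting and 4 h further fasting. Plasma was measured by LC-MS/MS (30–3750 ng/mL). ANOVA (treatment, period, sequence, subject within sequence) on log Cmax/AUC∞ gave 90% CIs.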

A short description of the next data set: Esomeprazole. In kind it is in vivo, human. As to conditions: for AUC(0-inf) / Cmax: human, plasma, oral, Geometric LS mean, ANOVA. The procedure, abridged:
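Healthy adults (18–60 y, BMI 18–30 kg/m2) in an open-label randomized two-period crossover with a 10-day washout. Single 600 mg oral dose (3 × 200 mg capsules) alone or with esomeprazole 40 mg, fasted at least 8–10 h plus 4 h post-dose. Plasma was assayed by LC-MS/MS (30–3750 ng/mL). ANOVA on ln Cmax/AUC∞ gave 90% CIs of geometric LS mean ratios.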

The nature of data set [1]: Four phase I DDI studies overall. In kind it is in vivo, human. The procedure, abridged:
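Across four crossover studies, healthy subjects received a single 600 mg oral dose fasted. Tmax came from plasma LC-MS/MS profiles, with BLQ values set to zero or missing by position. Safety covered adverse events, physical examination, vital signs, 12-lead ECG and laboratory tests. The investigator graded severity and causality. Analysis was descriptive over all subjects dosed at least once.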

Another data set concerns the target T1, OAT1 (Homo sapiens, UniProt Q4U2R8).
T1 sequence (Q4U2R8 1-563): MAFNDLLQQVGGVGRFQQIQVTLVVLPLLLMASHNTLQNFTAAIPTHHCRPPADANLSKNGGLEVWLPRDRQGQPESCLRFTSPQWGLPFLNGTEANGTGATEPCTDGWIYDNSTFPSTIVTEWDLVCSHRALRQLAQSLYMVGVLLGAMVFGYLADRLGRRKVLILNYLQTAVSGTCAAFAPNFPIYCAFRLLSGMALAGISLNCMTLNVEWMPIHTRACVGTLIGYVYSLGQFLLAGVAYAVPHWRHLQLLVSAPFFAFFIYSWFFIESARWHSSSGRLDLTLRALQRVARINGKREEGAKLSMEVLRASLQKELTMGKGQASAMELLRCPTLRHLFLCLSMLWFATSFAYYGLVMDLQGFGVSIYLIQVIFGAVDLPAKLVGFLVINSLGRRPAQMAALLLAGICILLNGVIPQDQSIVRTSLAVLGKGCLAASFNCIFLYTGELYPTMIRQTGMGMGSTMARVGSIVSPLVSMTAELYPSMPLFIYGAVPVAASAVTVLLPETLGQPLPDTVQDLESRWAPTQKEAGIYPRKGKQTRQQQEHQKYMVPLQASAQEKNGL
As to the kind of experiment: In vitro OAT1 substrate assessment. In kind it is in vitro ADME. As to conditions: in vitro data.

The next data set concerns the target CYP3A4 (Homo sapiens, UniProt P08684). As to the kind of experiment: In vitro mechanism-based inactivation of CYP3A4. It is filed as biochemical.
Data set [2] deals with cytochrome P450 (CYP) 3A4 (Homo sapiens, UniProt P08684). Description: In vitro metabolism: enzyme responsible. It is filed as in vitro ADME. As to conditions: in vitro studies.
cytochrome P450 (CYP) 3A4, sequence (P08684 whole entry): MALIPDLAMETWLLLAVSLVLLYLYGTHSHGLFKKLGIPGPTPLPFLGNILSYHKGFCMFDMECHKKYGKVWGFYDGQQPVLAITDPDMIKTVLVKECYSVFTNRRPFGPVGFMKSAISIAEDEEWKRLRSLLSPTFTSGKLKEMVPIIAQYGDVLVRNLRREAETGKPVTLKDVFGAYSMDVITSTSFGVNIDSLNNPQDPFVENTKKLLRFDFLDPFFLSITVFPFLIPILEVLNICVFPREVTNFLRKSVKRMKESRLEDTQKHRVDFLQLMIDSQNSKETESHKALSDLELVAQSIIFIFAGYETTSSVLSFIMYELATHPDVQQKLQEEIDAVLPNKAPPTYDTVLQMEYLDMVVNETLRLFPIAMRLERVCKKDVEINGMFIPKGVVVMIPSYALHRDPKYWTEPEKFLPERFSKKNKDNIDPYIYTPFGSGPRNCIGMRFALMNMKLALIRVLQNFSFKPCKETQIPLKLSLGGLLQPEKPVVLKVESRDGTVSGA
The next data set has as its target T2, UGT1A4 (Homo sapiens, UniProt P22310).
T2 sequence (P22310 29-534): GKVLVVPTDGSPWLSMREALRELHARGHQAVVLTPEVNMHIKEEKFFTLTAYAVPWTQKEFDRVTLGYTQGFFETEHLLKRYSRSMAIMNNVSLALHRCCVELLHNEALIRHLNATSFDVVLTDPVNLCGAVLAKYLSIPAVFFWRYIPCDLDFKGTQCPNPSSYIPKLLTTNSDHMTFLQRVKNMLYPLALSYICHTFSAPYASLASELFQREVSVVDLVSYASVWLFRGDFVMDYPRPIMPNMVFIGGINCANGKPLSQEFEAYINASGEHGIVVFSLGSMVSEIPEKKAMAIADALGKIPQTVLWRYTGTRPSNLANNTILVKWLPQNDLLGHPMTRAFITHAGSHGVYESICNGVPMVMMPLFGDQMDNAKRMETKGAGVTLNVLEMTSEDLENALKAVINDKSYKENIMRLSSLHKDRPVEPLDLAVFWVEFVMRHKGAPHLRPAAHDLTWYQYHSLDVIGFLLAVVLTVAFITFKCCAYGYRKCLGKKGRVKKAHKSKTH
As to the kind of experiment: UGT substrate / metabolite formation. The note with it: generates ZAAD-1006a. It is filed as in vitro ADME.

A further data set in a line: Probenecid. It is filed as in vivo, human. The method in brief: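 Two-treatment crossover in healthy subjects (18–60 y, BMI 18–32 kg/m2) with a 17-day washout. A 600 mg oral capsule dose was given alone or with probenecid 500 mg tablet, after fasting at least 8–10 h and for 4 h post-dose. Plasma was collected through 312 h and measured by LC-MS/MS. Ratios came from ANOVA of ln-transformed Cmax and AUC∞ with 90% CIs.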

A further data set can be described thus: Itraconazole. In kind it is in vivo, human. The method in brief:
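Healthy adults (18–60 y) in a two-treatment crossover with a 10-day washout. Single 600 mg oral dose given alone or with itraconazole 200 mg oral solution, with overnight fast (at least 8–10 h) and 4 h post-dose fast. Sampling extended to 312 h. Plasma was quantified by validated LC-MS/MS. ANOVA of log-transformed Cmax and AUC∞ gave two-sided 90% CIs of geometric LS mean ratios.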

For data set [3] the following is noted: co-administration with probenecid, healthy subjects ref 12; cited from earlier work.
[4] abbreviates: co-administered with rifampin vs alone.
[5] abbreviates: pexidartinib + rifampin vs pexidartinib alone.
[6] abbreviates: co-administered with esomeprazole vs alone.
[7] abbreviates: pexidartinib + esomeprazole vs pexidartinib alone.
The mark [8] stands for this setting: pexidartinib + probenecid vs pexidartinib alone.
The mark [9] stands for this setting: co-administered with itraconazole vs alone.
Where [10] appears, read: pexidartinib + itraconazole vs pexidartinib alone.

CYP3A4, sequence (P08684 whole entry): as the sequence (P08684 whole entry) above

For the compound `FC(F)(F)c1ccc(CNc2ccc(Cc3c[nH]c4ncc(Cl)cc34)cn2)cn1` [Pexidartinib], the solubility entry in “Solubility versus pH” is recorded as “decreases as pH increases”. Also, the “decrease in AUC∞” value in the data set “Rifampin” (setting [4]) is recorded as about 63%; in “Esomeprazole” (setting [6]) it was about 47%. Also, the “decrease in Cmax” value in “Rifampin” (setting [4]) is “approximately 33%”; in the data set “Esomeprazole” (setting [6]) it was “approximately 55%”. The figures for the “subjects who experienced a TEAE” value in “Rifampin” (grade 1 diarrhea), in the data set “Probenecid” (N = 16) and in “Itraconazole” (N = 16) were “single”, “Eight” and “nine”, respectively. The “AUC∞, Geometric LS mean ratio (90% CI)” value in “Rifampin” (setting [5]) is 37.0 (30.6–44.8) %; in “Esomeprazole” (setting [7]), 53.1 (47.4–59.3) %; in the data set “Probenecid” (setting [8]), 159.8 (143.4–178.0) %; in the data set “Itraconazole” (setting [10]), 173.0 (160.7–186.3) %. Besides, the “Cmax, Geometric LS mean ratio (90% CI)” value in the data set “Rifampin” (setting [5]) is 67.1 (53.1–84.8) %; in the data set “Esomeprazole” (setting [7]), 45.4 (36.8–55.9) %; in the data set “Probenecid” (setting [8]), 105.8 (92.4–121.0) %; in the data set “Itraconazole” (setting [10]), 148.3 (127.8–172.0) %. The AUC(0-inf) in “Esomeprazole” (600 mg, pexidartinib alone) amounted to 104000 ng·h/mL; in “Esomeprazole” (pexidartinib + esomeprazole), 55400 ng·h/mL. The Cmax in “Esomeprazole” (600 mg, pexidartinib alone) was 6430 ng/mL; in the data set “Esomeprazole” (pexidartinib + esomeprazole), 2920 ng/mL. The “severity of treatment-emergent adverse events (TEAEs)” value in data set [1] (all four studies) is on record as “grade 1 or 2”. Further, the Tmax in data set [1] (human, plasma, oral) was 2 to 3 h. Also, the “substrate for OAT1” value on OAT1 is on record as “not a substrate for OAT1”. Further, at CYP3A4, the KI (inactivation) came to 4.01 µM. Further, the kinact on CYP3A4 is 0.000377 s⁻¹. Also, the “enzyme responsible for metabolism” value in [2] is “cytochrome P450 (CYP) 3A4 as the main enzyme”. Further, the UGT1A4 substrate result on UGT1A4 was “substrate of the UGT1A4 enzyme”. In the data set “Probenecid” (co-administered with probenecid vs alone), the “effect on Cmax” value is “unchanged”. The “subjects with TEAE considered study drug related” value in “Probenecid” (in vivo) is “four”. In addition, in the data set “Itraconazole” (setting [9]), the “increase in AUC∞” value is about 73%. Moreover, the “increase in Cmax” value in “Itraconazole” (setting [9]) was “approximately 48%”. Besides, in “Itraconazole” (pexidartinib or itraconazole), the “subjects with TEAE assessed as related to the study drug” value is listed as “seven”.
As for `CCCc1nc(C(C)(C)O)c(C(=O)O)n1Cc1ccc(-c2ccccc2-c2nnn[nH]2)cc1` [olmesartan], in [3], the “increase in AUC” value is on record as “approximately 50%”.

The record behind these values is article PMC9652259 (Clinical Pharmacokinetics, 2022).
